Measured values taken from ChEMBL document CHEMBL4138102, “Design, synthesis and evaluation of azaacridine derivatives as dual-target EGFR and Src kinase inhibitors for antitumor treatment” (Eur J Med Chem, 2017).
One block for each compound: values may come before it.

Legend:
K562 [1] = experiment: Antiproliferative activity against human K562 cells after 48 hrs by MTT assay; format: functional, cell-based; details: K562, 48 h
Procedure, shortened: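 K562 at 7×10⁵ cells mL^-1 seeded and held 12 h at 37 °C, 5% CO₂. Compound added in triplicate per concentration for 48 h. MTT (5 mg mL^-1 solution) added for 4 h at 37 °C, formazan dissolved in DMSO, absorbance read at 490 nm; IC₅₀ derived.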

A549 [2] = experiment: Antiproliferative activity against human A549 cells after 48 hrs by MTT assay; format: functional, cell-based; details: A549, 48 h
Procedure, shortened: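 A549 seeded at 5-7 × 10³ cells per well and incubated overnight at 37 °C, 5% CO₂. Medium then replaced with fresh medium holding graded compound concentrations or equal DMSO, 48 h. MTT (5 mg mL^-1 solution) added for 4 h, formazan dissolved in DMSO, absorbance read at 490 nm; IC₅₀ derived.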

[3] = target: Epidermal growth factor receptor (Homo sapiens) (UniProt P00533); experiment: Inhibition of EGFR (unknown origin) at 10 uM after 15 mins by luminescence assay relative to control
Sequence of Epidermal growth factor receptor (Homo sapiens) (P00533 whole entry): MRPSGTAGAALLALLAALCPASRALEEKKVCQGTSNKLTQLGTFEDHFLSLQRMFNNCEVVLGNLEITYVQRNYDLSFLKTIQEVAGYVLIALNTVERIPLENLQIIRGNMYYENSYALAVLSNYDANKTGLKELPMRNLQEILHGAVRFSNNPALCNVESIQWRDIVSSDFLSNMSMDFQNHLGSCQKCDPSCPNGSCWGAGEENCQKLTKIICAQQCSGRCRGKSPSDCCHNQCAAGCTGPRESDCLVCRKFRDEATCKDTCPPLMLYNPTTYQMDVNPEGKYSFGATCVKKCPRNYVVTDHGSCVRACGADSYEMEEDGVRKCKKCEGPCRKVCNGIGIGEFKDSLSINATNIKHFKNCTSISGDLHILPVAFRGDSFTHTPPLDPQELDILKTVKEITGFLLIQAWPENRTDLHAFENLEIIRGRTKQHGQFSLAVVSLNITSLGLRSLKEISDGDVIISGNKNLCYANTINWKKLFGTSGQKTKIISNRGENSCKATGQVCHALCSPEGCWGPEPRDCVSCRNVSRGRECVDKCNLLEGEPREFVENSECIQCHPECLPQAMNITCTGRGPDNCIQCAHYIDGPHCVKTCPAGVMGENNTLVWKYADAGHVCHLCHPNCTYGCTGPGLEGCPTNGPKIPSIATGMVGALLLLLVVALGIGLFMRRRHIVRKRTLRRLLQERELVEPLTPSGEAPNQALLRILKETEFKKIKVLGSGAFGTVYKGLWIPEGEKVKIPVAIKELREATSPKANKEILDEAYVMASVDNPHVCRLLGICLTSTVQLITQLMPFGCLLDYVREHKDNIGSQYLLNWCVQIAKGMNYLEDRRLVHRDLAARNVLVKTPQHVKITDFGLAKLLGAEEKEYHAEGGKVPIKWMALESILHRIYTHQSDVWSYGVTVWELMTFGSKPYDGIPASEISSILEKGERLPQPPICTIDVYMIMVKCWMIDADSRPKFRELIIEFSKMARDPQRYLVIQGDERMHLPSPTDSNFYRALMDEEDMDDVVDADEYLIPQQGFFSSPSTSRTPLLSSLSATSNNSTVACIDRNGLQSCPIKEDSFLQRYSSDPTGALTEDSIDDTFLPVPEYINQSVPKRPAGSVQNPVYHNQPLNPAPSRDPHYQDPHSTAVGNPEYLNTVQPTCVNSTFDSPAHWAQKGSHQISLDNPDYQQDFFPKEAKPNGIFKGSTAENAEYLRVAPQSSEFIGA
Procedure, shortened: (§1)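 Contract HTRF-format assay: enzyme, substrate, ATP and compound mixed in 50 mM HEPES/NaOH pH 7.0, 0.02% NaN₃, 0.01% BSA, 0.1 mM orthovanadate, 5 mM MgCl₂, 1 mM DTT. Incubated 15 min at room temperature with compound in 2.5% DMSO. Streptavidin-XL665 and TK antibody europium cryptate added in KF/EDTA buffer; signal read on EnVision; % inhibition computed.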

A549 [4] = experiment: Antiinvasive activity in human A549 cells at 0.1 uM preincubated for 6 hrs followed by cell seeding on the inserts to reach confluence for 12 hrs measured after 24 hrs by trypan blue staining-based bright-field light microscopic analysis relative to control; format: functional
Procedure, shortened: (§2)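 A549 cells pretreated with compound for 6 h, seeded on fibronectin-coated 8 µm pore invasion inserts to reach confluence over 12 h, then cultured another 24 h with drug. Cells fixed in 4% formaldehyde, non-invading cells swabbed off, invaders stained with 0.08% trypan blue for 15 min. Five random bright-field views counted; mean ± SEM of five experiments versus control.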

A549 [5] = experiment: Antiinvasive activity in human A549 cells at 1 uM preincubated for 6 hrs followed by cell seeding on the inserts to reach confluence for 12 hrs measured after 24 hrs by trypan blue staining-based bright-field light microscopic analysis relative to control; format: functional; procedure, shortened: as §2
K562 [6] = experiment: Induction of apoptosis in human K562 cells assessed as early apoptotic cells at 0.1 uM after 48 hrs by Annexin V-FITC/propidium iodide based flow cytometric analysis (reference value: 4.68%); format: functional
[7] = target: Proto-oncogene tyrosine-protein kinase Src (Homo sapiens) (UniProt P12931); experiment: Inhibition of SRC (unknown origin) at 1 uM after 15 mins by luminescence assay relative to control; procedure, shortened: as §1
Sequence of Proto-oncogene tyrosine-protein kinase Src (Homo sapiens) (P12931 2-536 limits assumed): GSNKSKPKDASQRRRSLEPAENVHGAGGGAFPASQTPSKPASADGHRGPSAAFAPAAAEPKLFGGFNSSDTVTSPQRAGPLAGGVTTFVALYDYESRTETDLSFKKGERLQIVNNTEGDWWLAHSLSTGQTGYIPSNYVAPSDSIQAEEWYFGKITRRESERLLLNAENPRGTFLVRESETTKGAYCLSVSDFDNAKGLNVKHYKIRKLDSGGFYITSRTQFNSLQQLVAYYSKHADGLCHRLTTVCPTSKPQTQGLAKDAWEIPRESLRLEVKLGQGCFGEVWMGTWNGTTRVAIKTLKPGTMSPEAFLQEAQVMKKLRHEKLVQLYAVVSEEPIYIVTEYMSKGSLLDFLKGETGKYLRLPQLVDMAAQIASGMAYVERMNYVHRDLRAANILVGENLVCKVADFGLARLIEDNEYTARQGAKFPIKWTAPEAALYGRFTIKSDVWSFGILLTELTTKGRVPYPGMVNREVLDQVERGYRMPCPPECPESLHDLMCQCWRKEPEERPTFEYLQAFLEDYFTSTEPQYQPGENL

K562 [8] = experiment: Induction of apoptosis in human K562 cells after 48 hrs by Annexin V-FITC/propidium iodide based flow cytometric analysis; format: functional, cell-based
K562 [9] = experiment: Induction of apoptosis in human K562 cells assessed as necrotic cells at 0.01 uM after 48 hrs by Annexin V-FITC/propidium iodide based flow cytometric analysis (reference value: 0.22%); format: functional
K562 [10] = experiment: Induction of apoptosis in human K562 cells assessed as late apoptotic cells at 1 uM after 48 hrs by Annexin V-FITC/propidium iodide based flow cytometric analysis (reference value: 2.49%); format: functional
Calf thymus DNA [11] = experiment: Binding affinity to calf thymus DNA by UV-visible absorption spectral analysis; format: nucleic-acid assay; details: Bos taurus
K562 [12] = experiment: Induction of apoptosis in human K562 cells assessed as late apoptotic cells at 0.01 uM after 48 hrs by Annexin V-FITC/propidium iodide based flow cytometric analysis (reference value: 2.49%); format: functional
A549 [13] = experiment: Downregulation of SRC protein expression in human A549 cells after 48 hrs by Western blot analysis; format: functional, cell-based
Procedure, shortened: (§3)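 Cells exposed to 0, 0.1, 0.5 and 2.5 µM for 48 h, then lysed and protein quantified. Equal protein loads run on 10% SDS-PAGE, transferred to PVDF and probed for EGFR, p-EGFR, Src and p-Src with HRP secondaries and luminescence detection. Band density expressed as percentage of β-actin.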

K562 [14] = experiment: Induction of apoptosis in human K562 cells assessed as early apoptotic cells at 1 uM after 48 hrs by Annexin V-FITC/propidium iodide based flow cytometric analysis (reference value: 4.68%); format: functional
[15] = target: Epidermal growth factor receptor (Homo sapiens) (UniProt P00533); experiment: Inhibition of EGFR phosphorylation in human A549 cells after 48 hrs by Western blot analysis; format: cell-based; procedure, shortened: as §3
A549 [16] = experiment: Downregulation of EGFR protein expression in human A549 cells after 48 hrs by Western blot analysis; format: functional, cell-based; procedure, shortened: as §3
[17] = target: Proto-oncogene tyrosine-protein kinase Src (Homo sapiens) (UniProt P12931); experiment: Inhibition of SRC phosphorylation in human A549 cells after 48 hrs by Western blot analysis; format: cell-based; procedure, shortened: as §3
K562 [18] = experiment: Induction of apoptosis in human K562 cells assessed as late apoptotic cells at 0.1 uM after 48 hrs by Annexin V-FITC/propidium iodide based flow cytometric analysis (reference value: 2.49%); format: functional
K562 [19] = experiment: Induction of apoptosis in human K562 cells assessed as early apoptotic cells at 0.01 uM after 48 hrs by Annexin V-FITC/propidium iodide based flow cytometric analysis (reference value: 4.68%); format: functional
K562 [20] = experiment: Induction of apoptosis in human K562 cells assessed as necrotic cells at 0.1 uM after 48 hrs by Annexin V-FITC/propidium iodide based flow cytometric analysis (reference value: 0.22%); format: functional
Calf thymus DNA [21] = experiment: Binding affinity to calf thymus DNA by fluorescence titration method; format: nucleic-acid assay; details: Bos taurus
[22] = target: Epidermal growth factor receptor (Homo sapiens) (UniProt P00533); experiment: Inhibition of EGFR phosphorylation in human A549 cells by measuring EGFR phosphorylated protein level up to 2.5 uM after 48 hrs by Western blot analysis (reference value: 50.21%); format: cell-based; set-up: scale not given: the % may be the effect or the level left; procedure, shortened: as §3
A549 [23] = experiment: Downregulation of EGFR protein expression in human A549 cells by measuring EGFR level up to 2.5 uM after 48 hrs by Western blot analysis (reference value: 48.02%); format: functional; procedure, shortened: as §3
K562 [24] = experiment: Induction of apoptosis in human K562 cells assessed as necrotic cells at 1 uM after 48 hrs by Annexin V-FITC/propidium iodide based flow cytometric analysis (reference value: 0.22%); format: functional
[25] = target: Epidermal growth factor receptor (Homo sapiens) (UniProt P00533); experiment: Inhibition of EGFR (unknown origin) at 1 uM after 15 mins by luminescence assay relative to control; procedure, shortened: as §1

SMILES: Cc1cccc(NC(=O)Nc2ccc(Nc3ncnc4c3Cc3ccccc3N4)cc2)c1
IC50 (K562 [1]): 6.97 µM | IC50 (A549 [2]): > 25 µM | inhibition [3]: 65.4%

SMILES: Cc1ccc(NC(=O)c2ccc(CN3CCN(C)CC3)cc2)cc1Nc1nccc(-c2cccnc2)n1 [IMATINIB]
IC50 (A549 [2]): 4.56 µM

SMILES: O=C(Nc1ccc(Nc2ncnc3c2Cc2ccccc2N3)cc1)Nc1cccc(F)c1
IC50 (K562 [1]): 3.14 µM | IC50 (A549 [2]): 6.82 µM | inhibition [3]: 55.4%

SMILES: O=C(Nc1cccc(Nc2ncnc3c2Cc2ccccc2N3)c1)c1cccc(C(F)(F)F)c1
IC50 (K562 [1]): 1.89 µM | IC50 (A549 [2]): 9.58 µM | inhibition [3]: 16.3%

SMILES: O=C(Nc1cccc(Nc2ncnc3c2Cc2ccccc2N3)c1)c1ccccc1
IC50 (K562 [1]): 3.11 µM | IC50 (A549 [2]): 18.3 µM | inhibition [3]: 30.7%

SMILES: COc1ccc2c(Nc3ccc(NC(=O)Nc4ccccc4)cc3)c3ccccc3nc2c1
IC50 (A549 [2]): 9.03 µM | inhibition [3]: 21.4%

SMILES: O=C(Nc1cccc(Nc2ncnc3c2Cc2ccccc2N3)c1)c1cccc(F)c1
IC50 (K562 [1]): 0.72 µM | IC50 (A549 [2]): 9.05 µM | inhibition [3]: 24.5%

SMILES: Cc1cccc(C(=O)Nc2ccc(Nc3ncnc4c3Cc3ccccc3N4)cc2)c1
IC50 (K562 [1]): 3.62 µM | IC50 (A549 [2]): 24.8 µM | inhibition [3]: 51.1%

SMILES: O=C(Nc1cccc(Nc2ncnc3c2Cc2ccccc2N3)c1)c1cccc(Cl)c1
IC50 (K562 [1]): 1.21 µM | IC50 (A549 [2]): 12.3 µM | inhibition [3]: 30.2%

Further lines, with some results ahead:

IC50 (K562 [1]): 3.35 µM | IC50 (A549 [2]): 9.26 µM | inhibition [3]: 35.4%
SMILES: O=C(Nc1ccc(Nc2ncnc3c2Cc2ccccc2N3)cc1)Nc1cccc(C(F)(F)F)c1

IC50 (K562 [1]): 3.62 µM | IC50 (A549 [2]): 13.4 µM | inhibition [3]: 24.9%
SMILES: COc1cccc(NC(=O)Nc2ccc(Nc3ncnc4c3Cc3ccccc3N4)cc2)c1

IC50 (K562 [1]): 3.08 µM | IC50 (A549 [2]): 13.5 µM | inhibition [3]: 31.9%
SMILES: COc1cccc(C(=O)Nc2cccc(Nc3ncnc4c3Cc3ccccc3N4)c2)c1

IC50 (K562 [1]): 5.08 µM | IC50 (A549 [2]): 18 µM | inhibition [3]: 32%
SMILES: O=C(Nc1ccccc1)Nc1ccc(Nc2ncnc3c2Cc2ccccc2N3)cc1

IC50 (K562 [1]): 4.9 µM | IC50 (A549 [2]): > 25 µM | inhibition [3]: 53%
SMILES: Cc1cccc(C(=O)Nc2cccc(Nc3ncnc4c3Cc3ccccc3N4)c2)c1

IC50 (K562 [1]): 3.08 µM | IC50 (A549 [2]): 17.9 µM | inhibition [3]: 42.1%
SMILES: O=C(Nc1ccc(Nc2ncnc3c2Cc2ccccc2N3)cc1)Nc1cccc(Cl)c1

IC50 (K562 [1]): 2.52 µM | IC50 (A549 [2]): 14.3 µM | inhibition [3]: 12.6%
SMILES: O=C(Nc1ccc(Nc2ncnc3c2Cc2ccccc2N3)cc1)c1ccccc1

IC50 (K562 [1]): 2.16 µM | IC50 (A549 [2]): 14.1 µM | inhibition [3]: 35.4%
SMILES: COc1cccc(C(=O)Nc2ccc(Nc3ncnc4c3Cc3ccccc3N4)cc2)c1

IC50 (K562 [1]): 0.41 µM | IC50 (A549 [2]): 20.7 µM | inhibition [3]: 30.9%
SMILES: O=C(Nc1ccc(Nc2ncnc3c2Cc2ccccc2N3)cc1)c1cccc(Cl)c1

inhibition [7]: 72.1% | IC50 (K562 [1]): 0.22 µM | Kb (Calf thymus DNA [11]): 4.16 ×10³ /M | IC50 (A549 [2]): 0.253 µM | inhibition [15]: Dose-dependent effect | inhibition [17]: Dose-dependent effect | K (Calf thymus DNA [21]): 973 M⁻¹ | Activity [22]: 3.11% | inhibition [3]: 33.1 to 33.5%
SMILES: O=C(Nc1ccc(Nc2ncnc3c2Cc2ccccc2N3)cc1)c1cccc(F)c1
inhibition at 0.1 µM (A549 [4]): 52.5% | inhibition at 1 µM (A549 [5]): 82.8% | Activity (K562 [6]): 18.82% | Activity (K562 [8]): Dose-dependent effect | Activity (K562 [9]): 0.17% | Activity (K562 [10]): 45.15% | Activity (K562 [12]): 3.06% | Activity (A549 [13]): Dose-dependent effect | Activity (K562 [14]): 4.19% | Activity (A549 [16]): Dose-dependent effect | Activity (K562 [18]): 27.11% | Activity (K562 [19]): 11.14% | Activity (K562 [20]): 1.06% | Activity (A549 [23]): 3.03% | Activity (K562 [24]): 0.77%

IC50 (K562 [1]): 1.32 µM | inhibition [25]: 52.4% | IC50 (A549 [2]): 12.2 µM | inhibition [3]: 95.4%
SMILES: O=C(Nc1ccc(Nc2ncnc3c2Cc2ccccc2N3)cc1)c1cccc(C(F)(F)F)c1
